The source made the active and inactive calls. The rule behind the calls is not given here.
Experiments:
[1] = AUC (0 to 12 hrs) in Sprague-Dawley rat at 10 mg/kg, iv; assay type: ADME, organism-based; set-up: time < 12 hr, route intravenous, dose 10 mg/kg; details: in vivo
B16-F10 [2] = experiment: Induction of apoptosis in mouse B16F10 cells assessed as decrease in Bcl-2 level upto 1000 nM incubated for 48 hrs by Western blot analysis; assay type: functional, cell-based; details: dose nM <=1000, time 48.0 hrs
Summary of the method: (§1)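 A375 and B16F10 cells incubated with compound for 48 h. Cleaved caspase-3, cleaved PARP, total P53, Bcl-2 and Bax measured by western blot.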

[3] = biological target: T1, Protein cereblon/Cyclin-dependent kinase 6 (Mus musculus) (UniProt Q8C7D2+Q64261); experiment: Protac activity at CRBN/CDK6 in mouse B16F10 cells assessed as induction of CDK6 protein degradation at 100 nM for 6 hrsin presence of Pomalidomide by Western blot analysis; assay type: cell-based; details: B16-F10, time 6.0 hrs
T1 sequence (Q64261 whole entry, looked up): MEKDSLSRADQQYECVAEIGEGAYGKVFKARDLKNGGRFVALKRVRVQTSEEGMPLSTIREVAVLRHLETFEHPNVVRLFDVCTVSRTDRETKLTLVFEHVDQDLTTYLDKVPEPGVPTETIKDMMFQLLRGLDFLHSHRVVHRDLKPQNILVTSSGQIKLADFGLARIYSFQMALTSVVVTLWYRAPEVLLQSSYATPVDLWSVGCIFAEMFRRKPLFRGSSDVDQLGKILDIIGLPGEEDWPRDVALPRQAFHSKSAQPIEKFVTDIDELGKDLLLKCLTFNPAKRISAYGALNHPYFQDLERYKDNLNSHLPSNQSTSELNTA
T1 sequence (Q8C7D2 whole entry, looked up): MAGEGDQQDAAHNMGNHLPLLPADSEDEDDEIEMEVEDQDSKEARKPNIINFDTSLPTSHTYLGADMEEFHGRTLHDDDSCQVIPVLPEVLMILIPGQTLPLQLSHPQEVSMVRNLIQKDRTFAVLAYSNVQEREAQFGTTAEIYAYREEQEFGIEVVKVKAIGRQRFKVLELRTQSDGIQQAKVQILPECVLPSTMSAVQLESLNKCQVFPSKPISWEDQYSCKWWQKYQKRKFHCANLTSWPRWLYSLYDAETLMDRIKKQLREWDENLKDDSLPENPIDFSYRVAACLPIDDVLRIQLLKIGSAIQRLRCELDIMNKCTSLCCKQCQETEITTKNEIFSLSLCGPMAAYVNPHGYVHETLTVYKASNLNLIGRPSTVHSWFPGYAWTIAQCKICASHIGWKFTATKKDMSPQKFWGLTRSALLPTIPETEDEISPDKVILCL
Summary of the method: (§2)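 B16F10 cells pre-treated 2 h with DMSO, pomalidomide (10 μM), MG132 (20 μM) or a parent CDK ligand, then exposed to 100 nM degrader for 6 h. CDK2/4/6 protein levels read by western blot.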

B16-F10 [4] = experiment: Induction of apoptosis in mouse B16F10 cells assessed as necrotic cells at 125 nM incubated for 48 hrs by Annexin V-FITC/PI staining based flow cytometry (reference value: 0.21%); assay type: functional
A-375 [5] = experiment: Induction of cell cycle arrest in human A-375 cells assessed as accumulation at G2 phase at 1000 uM incubated for 48 hrs by propidium iodide staining based flow cytometry (reference value: 12.42%); assay type: functional
Summary of the method: (§3)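 Tumor cells incubated 48 h in complete medium with compound or DMSO at various concentrations, stained with propidium iodide, and DNA content read by flow cytometry. G0/G1, S and G2/M fractions reported; mean ± SD, n = 3, Student's t-test.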

[6] = biological target: Protein cereblon/Cyclin-dependent kinase 2 (Mus musculus) (UniProt P97377+Q8C7D2); experiment: Protac activity at CRBN/CDK2 in mouse B16F10 cells assessed as induction of CDK2 protein degradation at 100 nM for 6 hrsin presence of Ribociclib by Western blot analysis; assay type: cell-based; details: B16-F10, time 6.0 hrs
Protein cereblon/Cyclin-dependent kinase 2 (Mus musculus), sequence (Q8C7D2 whole entry, looked up, other chains not shown): as the sequence (Q8C7D2 whole entry, looked up) above

B16-F10 [7] = experiment: Induction of cell cycle arrest in mouse B16-F10 cells assessed as accumulation at G1 phase at 50 uM incubated for 48 hrs by propidium iodide staining based flow cytometry (reference value: 52.59%); assay type: functional
[8] = biological target: Protein cereblon/Cyclin-dependent kinase 2 (Homo sapiens) (UniProt P24941+Q96SW2); experiment: Protac activity at CRBN/CDK2 in human A-375 cells assessed as induction of CDK2 protein degradation at 1000 nM by Western blot analysis; assay type: cell-based; details: time hrs <=12, TDE = time-dependent effect
Summary of the method: (§4)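 B16F10 and A375 cells treated with DMSO or serial dilutions of compound for 12 h (concentration series), or for the indicated times (time course). CDK2, CDK4 and CDK6 protein levels determined by western blot.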

A-375 [9] = experiment: Induction of cell cycle arrest in human A-375 cells assessed as accumulation at G1 phase at 250 uM incubated for 48 hrs by propidium iodide staining based flow cytometry (reference value: 58.26%); assay type: functional; summary of the method: as §3
[10] = biological target: T2, Protein cereblon/Cyclin-dependent kinase 4 (Mus musculus) (UniProt P30285+Q8C7D2); experiment: Protac activity at CRBN/CDK4 in mouse B16F10 cells assessed as induction of CDK4 protein degradation at 100 nM for 6 hrsin presence of methyl 6-(7-cyclopentyl-6-(dimethylcarbamoyl)-7H-pyrrolo[2,3-d]pyrimidin-2-ylamino)nicotinate by Western blot analysis; assay type: cell-based; details: B16-F10, time 6.0 hrs; summary of the method: as §2
T2 sequence (P30285 whole entry, looked up): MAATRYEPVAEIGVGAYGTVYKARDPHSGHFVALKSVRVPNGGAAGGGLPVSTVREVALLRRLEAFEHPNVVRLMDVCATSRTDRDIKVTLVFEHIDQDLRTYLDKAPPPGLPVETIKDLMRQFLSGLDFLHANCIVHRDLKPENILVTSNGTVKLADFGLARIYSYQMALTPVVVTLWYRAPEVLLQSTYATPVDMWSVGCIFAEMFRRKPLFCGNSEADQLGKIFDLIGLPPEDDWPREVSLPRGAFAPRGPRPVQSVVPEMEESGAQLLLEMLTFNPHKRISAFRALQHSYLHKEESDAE
T2 sequence (Q8C7D2 whole entry, looked up): as the sequence (Q8C7D2 whole entry, looked up) above

B16-F10 [11] = experiment: Cytotoxicity against mouse B16F10 cells assessed as reduction in cell viability after 72 hrs by MTT assay; assay type: functional, cell-based; details: B16-F10, 72 h
Summary of the method: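 Cells exposed to compound for 72 h and viability read by MTT; IC50 from three independent experiments.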

A-375 [12] = experiment: Induction of apoptosis in human A-375 cells assessed as necrotic cells at 1000 nM incubated for 48 hrs by Annexin V-FITC/PI staining based flow cytometry (reference value: 0.602%); assay type: functional
[13] = biological target: T2, Protein cereblon/Cyclin-dependent kinase 4 (Mus musculus); experiment: Protac activity at CRBN/CDK4 in mouse B16F10 cells assessed as induction of CDK4 protein degradation after 12 hrs by Western blot analysis; assay type: cell-based; details: B16-F10, dose 62.5-1000 nM; summary of the method: as §4
B16-F10 [14] = experiment: Induction of apoptosis in mouse B16F10 cells assessed as viable cells at 250 nM incubated for 48 hrs by Annexin V-FITC/PI staining based flow cytometry (reference value: 95.9%); assay type: functional; details: read-out: Activity
B16-F10 [15] = experiment: Induction of cell cycle arrest in mouse B16-F10 cells assessed as accumulation at G2 phase at 50 uM incubated for 48 hrs by propidium iodide staining based flow cytometry (reference value: 18.22%); assay type: functional
B16-F10 [16] = experiment: Induction of apoptosis in mouse B16F10 cells assessed as early apoptotic cells at 500 nM incubated for 48 hrs by Annexin V-FITC/PI staining based flow cytometry (reference value: 3.52%); assay type: functional
A-375 [17] = experiment: Induction of apoptosis in human A-375 cells assessed as early apoptotic cells at 1000 nM incubated for 48 hrs by Annexin V-FITC/PI staining based flow cytometry (reference value: 2.82%); assay type: functional
A-375 [18] = experiment: Induction of apoptosis in human A-375 cells assessed as increase in cleaved PARP level incubated for 48 hrs by Western blot analysis; assay type: functional, cell-based; details: dose nM <=2000, time 48.0 hrs; summary of the method: as §1
B16-F10 [19] = experiment: Induction of apoptosis in mouse B16F10 cells assessed as late apoptotic cells at 250 nM incubated for 48 hrs by Annexin V-FITC/PI staining based flow cytometry (reference value: 0.551%); assay type: functional
A-375 [20] = experiment: Induction of apoptosis in human A-375 cells assessed as viable cells at 250 nM incubated for 48 hrs by Annexin V-FITC/PI staining based flow cytometry (reference value: 93.3%); assay type: functional; details: read-out: Activity
A-375 [21] = experiment: Induction of apoptosis in human A-375 cells assessed as necrotic cells at 500 nM incubated for 48 hrs by Annexin V-FITC/PI staining based flow cytometry (reference value: 0.602%); assay type: functional
[22] = biological target: T1, Protein cereblon/Cyclin-dependent kinase 6 (Mus musculus); experiment: Protac activity at CRBN/CDK6 in mouse B16F10 cells assessed as induction of CDK6 protein degradation at 100 nM for 6 hrs in presence of proteasome inhibitor MG132 by Western blot analysis; assay type: cell-based; details: B16-F10; summary of the method: as §2
B16-F10 [23] = experiment: Induction of apoptosis in mouse B16F10 cells assessed as viable cells at 125 nM incubated for 48 hrs by Annexin V-FITC/PI staining based flow cytometry (reference value: 95.9%); assay type: functional; details: read-out: Activity
A-375 [24] = experiment: Induction of apoptosis in human A-375 cells assessed as increase in P-53 level upto 2000 nM incubated for 48 hrs by Western blot analysis; assay type: functional, cell-based; details: dose nM <=2000, time 48.0 hrs; summary of the method: as §1
B16-F10 [25] = experiment: Induction of apoptosis in mouse B16F10 cells assessed as late apoptotic cells at 500 nM incubated for 48 hrs by Annexin V-FITC/PI staining based flow cytometry (reference value: 0.551%); assay type: functional
A-375 [26] = experiment: Induction of apoptosis in human A-375 cells assessed as late apoptotic cells at 500 nM incubated for 48 hrs by Annexin V-FITC/PI staining based flow cytometry (reference value: 3.28%); assay type: functional
B16-F10 [27] = experiment: Induction of apoptosis in mouse B16F10 cells assessed as increase in bax level upto 1000 nM incubated for 48 hrs by Western blot analysis; assay type: functional, cell-based; details: dose nM <=1000, time 48.0 hrs; summary of the method: as §1
B16-F10 [28] = experiment: Induction of apoptosis in mouse B16F10 cells incubated for 48 hrs by Annexin V-FITC/PI staining based flow cytometry; assay type: functional, cell-based; details: dose nM <=1000, time 48.0 hrs

Structure (SMILES): CN(C)C(=O)c1cc2cnc(Nc3ccc(C(=O)NCCCCCCNc4cccc5c4C(=O)N(C4CCC(=O)NC4=O)C5=O)cc3)nc2n1C1CCCC1 (stereo not drawn)
- AUC [1]: 161 µg·h/mL
- Activity (B16-F10 [2]): Active
- Activity [3]: inactive
- Activity (B16-F10 [4]): 0.289%
- Activity (A-375 [5]): 16.68%
- Activity [6]: Active
- Activity (B16-F10 [7]): 49.54%
- Activity [8]: Tde
- Activity (A-375 [9]): 67.64%
- Activity [10]: inactive
- IC50 (B16-F10 [11]): 97.6 nM
- Activity (A-375 [12]): 0.273%
- Activity [13]: Dose-dependent effect
- viability at 0.25 µM (B16-F10 [14]): 23.4%
- Activity (B16-F10 [15]): 22.66%
- Activity (B16-F10 [16]): 93.6%
- Activity (A-375 [17]): 29.3%
- Activity (A-375 [18]): Dose-dependent effect
- Activity (B16-F10 [19]): 6.13%
- viability at 0.25 µM (A-375 [20]): 90.5%
- Activity (A-375 [21]): 0.153%
- Activity [22]: inactive
- viability at 0.125 µM (B16-F10 [23]): 86.1%
- Activity (A-375 [24]): Active
- Activity (B16-F10 [25]): 1.63%
- Activity (A-375 [26]): 5.1%
- Activity (B16-F10 [27]): Active
- Activity (B16-F10 [28]): Dose-dependent effect

— ChEMBL document CHEMBL4732105, “First orally bioavailable prodrug of proteolysis targeting chimera (PROTAC) degrades cyclin-dependent kinases 2/4/6 in vivo” (Eur J Med Chem, 2021)
